The nature of series [1]: Drug metabolism in rat liver microsomes at 1 uM incubated for 15 mins at 37 degC. The series is classed as ADME. The conditions noted are these: read-out: Drug metabolism. The procedure, abridged: (§1)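 Compound at 1 μM incubated 15 min at 37 °C with human or rat liver microsomes; read-out is percent metabolized.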
The target of series [2] is T1, cAMP and cAMP-inhibited cGMP 3',5'-cyclic phosphodiesterase 10A (Rattus norvegicus, UniProt Q9QYJ6).
T1 sequence (Q9QYJ6 whole entry): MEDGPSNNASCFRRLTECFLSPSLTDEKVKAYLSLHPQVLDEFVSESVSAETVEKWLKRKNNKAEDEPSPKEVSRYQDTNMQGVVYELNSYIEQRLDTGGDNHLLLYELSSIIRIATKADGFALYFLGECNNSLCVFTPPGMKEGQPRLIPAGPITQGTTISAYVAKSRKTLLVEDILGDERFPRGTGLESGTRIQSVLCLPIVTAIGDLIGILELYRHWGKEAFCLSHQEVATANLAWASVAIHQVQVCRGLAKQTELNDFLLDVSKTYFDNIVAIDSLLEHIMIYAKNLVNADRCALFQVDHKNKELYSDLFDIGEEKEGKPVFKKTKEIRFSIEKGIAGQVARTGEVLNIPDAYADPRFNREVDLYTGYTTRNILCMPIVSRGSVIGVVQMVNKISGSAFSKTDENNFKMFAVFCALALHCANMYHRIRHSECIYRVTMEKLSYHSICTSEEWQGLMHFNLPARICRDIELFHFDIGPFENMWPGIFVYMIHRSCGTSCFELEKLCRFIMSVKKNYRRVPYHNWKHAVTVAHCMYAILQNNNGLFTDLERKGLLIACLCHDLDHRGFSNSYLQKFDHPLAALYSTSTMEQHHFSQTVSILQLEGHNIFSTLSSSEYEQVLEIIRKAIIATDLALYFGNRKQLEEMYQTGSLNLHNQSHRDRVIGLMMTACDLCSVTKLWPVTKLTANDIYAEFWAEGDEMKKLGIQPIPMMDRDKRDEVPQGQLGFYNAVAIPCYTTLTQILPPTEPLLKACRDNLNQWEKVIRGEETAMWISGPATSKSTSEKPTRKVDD
Nature of the series: Inhibition of 6-His-tagged rat recombinant PDE10A expressed in Sf9 cells using [3H]cAMP incubated for 60 mins by scintillation proximity assay.

Series [3] can be described thus: Drug metabolism in human liver microsomes at 1 uM incubated for 15 mins at 37 degC. The series is classed as ADME. To be noted: read-out: Drug metabolism. The gist of the method: as §1
On the technique in general: Liver microsomes are a subcellular fraction often used to study metabolism.

Series [4] can be described thus: Dissociation constant, pKa of the compound. The series is classed as physicochemical.
Series [5] is described as follows: Ratio of drug level in brain to plasma of Sprague-Dawley rat at 10 mg/kg, sc after 1 hr. The series is classed as ADME, organism-based. On the set-up: dose 10 mg/kg, route subcutaneous. The conditions noted are these: read-out: BPR. The gist of the method: (§2)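 Fed male Sprague-Dawley rats, n = 2 per time point, given 10 mg/kg s.c. in 20% HPβCD at pH 3.5−4. Brain and plasma levels taken 1 h after dosing; brain-to-plasma ratio computed from these.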

The test system of a further series is Rattus norvegicus. Put plainly: In vivo PDE2 occupancy in Wistar rat assessed as inhibition of specific binding of [3H]-4-((1-(5-butoxypyridin-3-yl)-4-methyl-[1,2,4]triazolo[4,3-a]quinoxalin-8-yl)methyl)morpholine radiotracer at 10 mg/kg, sc and pre-treated with 2.5 mg/kg, sc PDE10 inhibitor MP10. It counts as functional.
Series [6] can be described thus: Drug level in Sprague-Dawley rat brain homogenates at 10 mg/kg, sc after 1 hr. The conditions noted are these: read-out: Drug uptake. The series is classed as ADME, organism-based. On the set-up: dose 10 mg/kg, route subcutaneous. The gist of the method: as §2
Series [7] can be described thus: Unbound fraction in Sprague-Dawley rat brain homogenates at 10 mg/kg, sc after 5 hrs at 37 degC by rapid equilibrium dialysis. It counts as ADME, organism-based. On the set-up: dose 10 mg/kg, route subcutaneous. The conditions noted are these: brain homogenate. The gist of the method: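 Unbound fraction measured in rat brain homogenate by rapid equilibrium dialysis, 5 h incubation at 37 °C.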
For orientation: In equilibrium dialysis free small molecules cross a membrane that holds back macromolecules.

As to `Cc1nc2ccncc2n2c(-c3cc(OC(F)(F)F)ccc3Cl)nnc12`, the results for the metabolised at 0.25 h, 1 µM in series [1] and in series [3] were 11% and 3%, respectively. For the same molecule, the IC50 in series [2] came to 8.91 µM.

Take `Cc1nc2cccnc2n2c(-c3ccccc3Cl)nnc12`: the pKa in series [4] was found to be 1.

Turning to `CCCCOc1cncc(-c2nnc3c(C)nc4ccncc4n23)c1`, the metabolised at 0.25 h, 1 µM in series [1] worked out at 46%; in series [3], 6%. The Kp at 1 h in series [5] was determined as 0.61. The Occ with Rattus norvegicus was determined as 23%. In series [6], the concentration at 1 h was 789 ng/g. For the same molecule, the fraction unbound at 5 h in series [7] was > 0.3.

Regarding `CCCOCc1ccc(Cl)c(-c2nnc3c(C)nc4ccncc4n23)c1`, the metabolised at 0.25 h, 1 µM in series [1] amounted to 98%; in series [3] it was 78%. Besides, the Kp at 1 h in series [5] came to 0.98. In series [6], the concentration at 1 h is 895 ng/g. Also, the IC50 in series [2] worked out at 3.89 µM. The molecule further yielded a fraction unbound at 5 h in series [7] of 0.1.

As to `COCCOc1ccc(Cl)c(-c2nnc3c(C)nc4ccncc4n23)c1`, the metabolised at 0.25 h, 1 µM in series [1] was 18%; in series [3], 5%. In addition, in series [5], the Kp at 1 h came to 0.44. Further, in series [6], the concentration at 1 h is 801 ng/g. Further, the IC50 in series [2] came out at 9.12 µM. Further, the fraction unbound at 5 h in series [7] came to 0.17.

What is called IC50 is the concentration needed to halve the response being measured. The pKa is the pH at which an ionisable group is half protonated. Usually fraction unbound stands for the share of the substance not bound to proteins or other matrix. Lower therefore signals little free substance.

(Values after ChEMBL document CHEMBL3425427, “Pyrido[4,3-e][1,2,4]triazolo[4,3-a]pyrazines as Selective, Brain Penetrant Phosphodiesterase 2 (PDE2) Inhibitors” (ACS Med Chem Lett, 2015).)
